ChEMBL document CHEMBL4118063, “Design, synthesis and evaluation of aromatic heterocyclic derivatives as potent antifungal agents” (Eur J Med Chem, 2017)
Converted amounts (≈) assume the structure as drawn. Values belong to the compound of their own block, whether it stands above or below them.

How the values were obtained:
Aspergillus fumigatus = experiment: Antifungal activity against Aspergillus fumigatus GIM 3.524 by broth microdilution method; type: functional
Procedure, shortened: (§1)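 Serial twofold-style dilution in growth medium per NCCLS broth microdilution guidelines. Compounds dissolved in DMSO before dilution. Fluconazole and itraconazole served as positive controls. MIC was read as the lowest concentration that prevents visible fungal growth.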

Candida tropicalis = experiment: Antifungal activity against Candida tropicalis cgmcc 2.3739 by broth microdilution method; type: functional; procedure, shortened: as §1
Cryptococcus neoformans = experiment: Antifungal activity against Cryptococcus neoformans cgmcc 2.3161 by broth microdilution method; type: functional; procedure, shortened: as §1
Candida albicans [1] = experiment: Antifungal activity against Candida albicans CPCC 400523 by broth microdilution method; type: functional; procedure, shortened: as §1
Candida albicans [2] = experiment: Antifungal activity against Candida albicans ATCC SC5314 by broth microdilution method; type: functional; procedure, shortened: as §1
Candida albicans [3] = experiment: Antifungal activity against fluconazole-resistant Candida albicans strain 100 by broth microdilution method; type: functional
Procedure, shortened: (§2)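 Broth serial dilution in 96-well plates per NCCLS guidelines; compounds dissolved in DMSO and serially diluted into growth medium; MIC taken as lowest concentration inhibiting visible fungal growth. Fluconazole-resistant clinical C. albicans isolates 100 and 103; fluconazole and itraconazole as positive controls.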

Candida albicans [4] = experiment: Antifungal activity against fluconazole-resistant Candida albicans strain 103 by broth microdilution method; type: functional; procedure, shortened: as §2
[5] = Metabolic stability in human plasma assessed as parent compound remaining at 60 mins; type: ADME, cell-free; conditions: read-out: Stability
[6] = Metabolic stability in human plasma assessed as parent compound remaining at 120 mins; type: ADME, cell-free; conditions: read-out: Stability
[7] = molecular target: T1, Lanosterol 14-alpha demethylase (Candida albicans (strain SC5314 / ATCC MYA-2876) (Yeast), UniProt P10613); experiment: Inhibition of CYP51 in Candida albicans ATCC SC5314 assessed as obtusifoliol content at 0.5 ug/ml by GS-MS analysis relative to total sterols (reference value: 0.6%); parameters: scale not given: the % may be the effect or the level left; conditions: at 0.5 µg/mL
[8] = molecular target: T1, Lanosterol 14-alpha demethylase; experiment: Inhibition of CYP51 in Candida albicans ATCC SC5314 assessed as lanosterol content at 8 ug/ml by GS-MS analysis relative to total sterols; parameters: scale not given: the % may be the effect or the level left; conditions: at 8 µg/mL
[9] = molecular target: T1, Lanosterol 14-alpha demethylase; experiment: Inhibition of CYP51 in Candida albicans ATCC SC5314 assessed as obtusifoliol content at 0.125 ug/ml by GS-MS analysis relative to total sterols (reference value: 0.6%); parameters: scale not given: the % may be the effect or the level left
[10] = molecular target: T1, Lanosterol 14-alpha demethylase; experiment: Inhibition of CYP51 in Candida albicans ATCC SC5314 assessed as increase in lanosterol content by GS-MS analysis
[11] = molecular target: T1, Lanosterol 14-alpha demethylase; experiment: Inhibition of CYP51 in Candida albicans ATCC SC5314 assessed as obtusifoliol content at 2 ug/ml by GS-MS analysis relative to total sterols (reference value: 0.6%); parameters: scale not given: the % may be the effect or the level left; conditions: at 2 µg/mL
[12] = molecular target: T1, Lanosterol 14-alpha demethylase; experiment: Inhibition of CYP51 in Candida albicans ATCC SC5314 assessed as eburicol content at 8 ug/ml by GS-MS analysis relative to total sterols (reference value: 0.4%); parameters: scale not given: the % may be the effect or the level left; conditions: at 8 µg/mL
[13] = molecular target: T1, Lanosterol 14-alpha demethylase; experiment: Inhibition of CYP51 in Candida albicans ATCC SC5314 assessed as eburicol content at 0.125 ug/ml by GS-MS analysis relative to total sterols (reference value: 0.4%); parameters: scale not given: the % may be the effect or the level left
[14] = molecular target: T1, Lanosterol 14-alpha demethylase; experiment: Inhibition of CYP51 in Candida albicans ATCC SC5314 assessed as ergosterol content at 0.125 ug/ml by GS-MS analysis relative to total sterols (reference value: 98.7%); parameters: scale not given: the % may be the effect or the level left
[15] = molecular target: T1, Lanosterol 14-alpha demethylase; experiment: Inhibition of CYP51 in Candida albicans ATCC SC5314 assessed as ergosterol content at 0.03125 ug/ml by GS-MS analysis relative to total sterols (reference value: 98.7%); parameters: scale not given: the % may be the effect or the level left
[16] = molecular target: T1, Lanosterol 14-alpha demethylase; experiment: Inhibition of CYP51 in Candida albicans ATCC SC5314 assessed as decrease in ergosterol content by GS-MS analysis
[17] = molecular target: T1, Lanosterol 14-alpha demethylase; experiment: Inhibition of CYP51 in Candida albicans ATCC SC5314 assessed as lanosterol content at 2 ug/ml by GS-MS analysis relative to total sterols; parameters: scale not given: the % may be the effect or the level left; conditions: at 2 µg/mL
[18] = molecular target: T1, Lanosterol 14-alpha demethylase; experiment: Inhibition of CYP51 in Candida albicans ATCC SC5314 assessed as ergosterol content at 0.5 ug/ml by GS-MS analysis relative to total sterols (reference value: 98.7%); parameters: scale not given: the % may be the effect or the level left; conditions: at 0.5 µg/mL
[19] = molecular target: T1, Lanosterol 14-alpha demethylase; experiment: Inhibition of CYP51 in Candida albicans ATCC SC5314 assessed as lanosterol content at 0.5 ug/ml by GS-MS analysis relative to total sterols; parameters: scale not given: the % may be the effect or the level left; conditions: at 0.5 µg/mL
[20] = molecular target: T1, Lanosterol 14-alpha demethylase; experiment: Inhibition of CYP51 in Candida albicans ATCC SC5314 assessed as ergosterol content at 8 ug/ml by GS-MS analysis relative to total sterols (reference value: 98.7%); parameters: scale not given: the % may be the effect or the level left; conditions: at 8 µg/mL
[21] = molecular target: T1, Lanosterol 14-alpha demethylase; experiment: Inhibition of CYP51 in Candida albicans ATCC SC5314 assessed as lanosterol content at 0.125 ug/ml by GS-MS analysis relative to total sterols; parameters: scale not given: the % may be the effect or the level left
[22] = molecular target: T1, Lanosterol 14-alpha demethylase; experiment: Inhibition of CYP51 in Candida albicans ATCC SC5314 assessed as obtusifoliol content at 8 ug/ml by GS-MS analysis relative to total sterols (reference value: 0.6%); parameters: scale not given: the % may be the effect or the level left; conditions: at 8 µg/mL
[23] = molecular target: T1, Lanosterol 14-alpha demethylase; experiment: Inhibition of CYP51 in Candida albicans ATCC SC5314 assessed as eburicol content at 0.03125 ug/ml by GS-MS analysis relative to total sterols (reference value: 0.4%); parameters: scale not given: the % may be the effect or the level left
[24] = molecular target: T1, Lanosterol 14-alpha demethylase; experiment: Inhibition of CYP51 in Candida albicans ATCC SC5314 assessed as eburicol content at 0.5 ug/ml by GS-MS analysis relative to total sterols (reference value: 0.4%); parameters: scale not given: the % may be the effect or the level left; conditions: at 0.5 µg/mL
[25] = molecular target: T1, Lanosterol 14-alpha demethylase; experiment: Inhibition of CYP51 in Candida albicans ATCC SC5314 assessed as obtusifoliol content at 0.03125 ug/ml by GS-MS analysis relative to total sterols (reference value: 0.6%); parameters: scale not given: the % may be the effect or the level left
[26] = molecular target: T1, Lanosterol 14-alpha demethylase; experiment: Inhibition of CYP51 in Candida albicans ATCC SC5314 assessed as ergosterol content at 2 ug/ml by GS-MS analysis relative to total sterols (reference value: 98.7%); parameters: scale not given: the % may be the effect or the level left; conditions: at 2 µg/mL
[27] = molecular target: T1, Lanosterol 14-alpha demethylase; experiment: Inhibition of CYP51 in Candida albicans ATCC SC5314 assessed as eburicol content at 2 ug/ml by GS-MS analysis relative to total sterols (reference value: 0.4%); parameters: scale not given: the % may be the effect or the level left; conditions: at 2 µg/mL
[28] = molecular target: T1, Lanosterol 14-alpha demethylase; experiment: Inhibition of CYP51 in Candida albicans ATCC SC5314 assessed as increase in eburicol content by GS-MS analysis

T1 sequence (P10613 whole entry): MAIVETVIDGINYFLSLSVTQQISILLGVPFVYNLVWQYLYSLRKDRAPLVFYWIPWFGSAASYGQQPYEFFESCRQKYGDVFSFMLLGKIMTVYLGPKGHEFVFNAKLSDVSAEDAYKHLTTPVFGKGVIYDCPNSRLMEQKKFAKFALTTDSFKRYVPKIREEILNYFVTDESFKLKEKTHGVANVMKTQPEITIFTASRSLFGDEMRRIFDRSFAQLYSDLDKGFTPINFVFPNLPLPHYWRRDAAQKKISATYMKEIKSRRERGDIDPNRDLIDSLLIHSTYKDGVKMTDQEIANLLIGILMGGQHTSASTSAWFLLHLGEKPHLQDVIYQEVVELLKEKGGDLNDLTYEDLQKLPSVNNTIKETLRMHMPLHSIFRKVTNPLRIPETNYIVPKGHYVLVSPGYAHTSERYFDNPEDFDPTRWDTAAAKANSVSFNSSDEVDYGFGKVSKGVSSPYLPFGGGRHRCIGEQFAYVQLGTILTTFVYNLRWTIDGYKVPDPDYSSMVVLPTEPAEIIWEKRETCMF

SMILES: CC(C)COC(=O)[C@H](Cn1ccnc1)NC(=O)c1cc(-c2ccccc2F)on1
MIC (Aspergillus fumigatus): 4 mg/L (≈ 9.99 µM) | MIC (Candida tropicalis): 0.0312 mg/L (≈ 0.078 µM) | MIC (Candida albicans [3]): 0.125 mg/L (≈ 0.312 µM) | MIC (Candida albicans [4]): 0.5 mg/L (≈ 1.25 µM) | remaining at 1 h [5]: 74.6% | MIC (Cryptococcus neoformans): 0.25 mg/L (≈ 0.624 µM) | MIC (Candida albicans [1]): 0.125 mg/L (≈ 0.312 µM) | MIC (Candida albicans [2]): 0.0312 mg/L (≈ 0.078 µM) | remaining at 2 h [6]: 61.4%

SMILES: CC(C)OC(=O)[C@H](Cn1ccnc1)NC(=O)c1cc(-c2ccccc2F)on1
MIC (Aspergillus fumigatus): 4 mg/L (≈ 10.4 µM) | Activity [7]: 6.9% | Activity [8]: 26.7% | MIC (Candida tropicalis): 0.0312 mg/L (≈ 0.0809 µM) | Activity [9]: 6.9% | inhibition (INH) [10]: Dose-dependent effect | Activity [11]: 9.2% | MIC (Candida albicans [3]): 1 mg/L (≈ 2.59 µM) | Activity [12]: 63.7% | Activity [13]: 4.9% | Activity [14]: 85.9% | Activity [15]: 93.9% | MIC (Candida albicans [4]): 1 mg/L (≈ 2.59 µM) | inhibition (INH) [16]: Dose-dependent effect | Activity [17]: 22% | Activity [18]: 30.8% | Activity [19]: 16.7% | Activity [20]: 0.7% | Activity [21]: 2.2% | Activity [22]: 8.9% | remaining at 1 h [5]: 95.3% | MIC (Cryptococcus neoformans): 0.5 mg/L (≈ 1.29 µM) | Activity [23]: 1.7% | MIC (Candida albicans [1]): 0.25 mg/L (≈ 0.647 µM) | Activity [24]: 45.6% | MIC (Candida albicans [2]): 0.0625 mg/L (≈ 0.162 µM) | remaining at 2 h [6]: 91.8% | Activity [25]: 4.3% | Activity [26]: 5.4% | Activity [27]: 63.3% | inhibition (INH) [28]: Dose-dependent effect

SMILES: CC(C)COC(=O)[C@H](Cn1ccnc1)NC(=O)c1ccc(-c2ccccc2)s1
MIC (Aspergillus fumigatus): > 16 mg/L | MIC (Candida tropicalis): 0.125 mg/L (≈ 0.314 µM) | MIC (Cryptococcus neoformans): > 16 mg/L | MIC (Candida albicans [1]): 4 mg/L (≈ 10.1 µM) | MIC (Candida albicans [2]): 2 mg/L (≈ 5.03 µM)

Second part, the compound after the results:

MIC (Aspergillus fumigatus): 4 mg/L (≈ 10.5 µM) | MIC (Candida tropicalis): 0.0312 mg/L (≈ 0.0817 µM) | MIC (Cryptococcus neoformans): 0.25 mg/L (≈ 0.654 µM) | MIC (Candida albicans [1]): 1 mg/L (≈ 2.61 µM) | MIC (Candida albicans [2]): 0.0625 mg/L (≈ 0.163 µM)
SMILES: CC(C)COC(=O)[C@H](Cn1ccnc1)NC(=O)c1cc(-c2ccccc2)on1

MIC (Aspergillus fumigatus): 4 mg/L (≈ 10.9 µM) | MIC (Candida tropicalis): 0.0625 mg/L (≈ 0.17 µM) | MIC (Cryptococcus neoformans): 0.5 mg/L (≈ 1.36 µM) | MIC (Candida albicans [1]): 0.5 mg/L (≈ 1.36 µM) | MIC (Candida albicans [2]): 0.25 mg/L (≈ 0.679 µM)
SMILES: CC(C)OC(=O)[C@H](Cn1ccnc1)NC(=O)c1cc(-c2ccccc2)on1
